Results as given in ChEMBL document CHEMBL1138881, “Application of phosphoramidate ProTide technology significantly improves antiviral potency of carbocyclic adenosine derivatives” (J Med Chem, 2006).

Tests used:
[1] = system: Human immunodeficiency virus 1; experiment: Antiviral activity against HIV1 3B in MT4 cells; assay type: functional, organism-based; conditions: Human immunodeficiency virus 1, 3B
Procedure, shortened: (§1)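 MT-4 cells at 4.5 × 10⁵ cells/mL were infected with 100 CCID₅₀/mL of HIV-1 or HIV-2. Viable cells were then counted after trypan blue staining, and EC₅₀ was derived from these viable-cell counts.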

[2] = system: Human immunodeficiency virus 2; experiment: Antiviral activity against HIV2 ROD in MT4 cells; assay type: functional, organism-based; conditions: Human immunodeficiency virus 2, ROD; procedure, shortened: as §1
MT4 = experiment: Cytotoxicity against MT4 cells; assay type: functional; conditions: Homo sapiens
Procedure, shortened: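 Exponentially growing MT-4 cells were resuspended at 5 × 10⁵ cells/mL in RPMI 1640 with 20% FBS and 20% IL-2. They were infected with HIV-1 IIIB (100 × TCID₅₀ per well) for 1 h at 37 °C, with mock-infected cells run in parallel. The suspension was diluted 6-fold onto serially diluted compound and incubated for 5 days at 37 °C in 5% CO₂. MTS staining was read at 492 nm.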

[3] = system: Human immunodeficiency virus 1; experiment: Antiviral activity against HIV1 3B in CEM cells; assay type: functional, organism-based; conditions: Human immunodeficiency virus 1, 3B, CCRF-CEM
Procedure, shortened: (§2)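 CEM cells at 4.5 × 10⁵ cells/mL were infected with 100 CCID₅₀/mL of HIV-1 or HIV-2. Giant-cell formation was scored microscopically. EC₅₀ was the concentration preventing syncytium formation by 50%.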

[4] = system: Human immunodeficiency virus 2; experiment: Antiviral activity against HIV2 ROD in CEM cells; assay type: functional, organism-based; conditions: Human immunodeficiency virus 2, ROD, CCRF-CEM; procedure, shortened: as §2
Hepatitis B virus = experiment: Antiviral activity against HBV in HepG2 2.2.15 cells; assay type: functional, organism-based
Procedure, shortened: (§3)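 HepG2 2.2.15 cells, which produce HBV constitutively, were seeded at 5 × 10³ per well. Drug-containing medium was replaced every other day for 9 days. Virions in the supernatant were captured on anti-HBsAg plates, and their DNA was quantified by PCR against an HBV standard curve and normalized to untreated cells. For cell growth, monolayers were ethanol-fixed and stained with bisbenzimide H33342, and fluorescence was compared with untreated cells. SI = CC₅₀/EC₅₀.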

HepG2 [5] = experiment: Cytotoxicity against HepG2 2.2.15 cells; assay type: functional; conditions: Homo sapiens; procedure, shortened: as §3
Cynomolgus monkey [6] = experiment: Metabolic stability in cynomolgus monkey liver S9 fraction; assay type: ADME, Macaca fascicularis
Procedure, shortened: (§4)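 Pooled cynomolgus S9 (liver or intestinal segments), test compound 10 µM final, 37 °C, DMSO <1% final; reaction started with NADPH 2.5 mM final. Aliquots taken at 0 (preincubation), 10, 20, 30 and 60 min, quenched with cold acetonitrile, centrifuged; supernatant parent measured by LC/MS/MS. Stability given as % remaining from pre- vs postincubation peak areas.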

Cynomolgus monkey [7] = experiment: Metabolic stability in cynomolgus monkey intestine S9 fraction; assay type: ADME, Macaca fascicularis; procedure, shortened: as §4
HepG2 [8] = experiment: Selectivity index, CC50 for HepG2 2.2.15 cells/EC50 for HBV; assay type: functional; procedure, shortened: as §3
CEM cells (Homo sapiens) = experiment: Cytotoxicity against CEM cells

SMILES	EC50 [1]	EC50 [2]	CC50 (MT4)	EC50 [3]	EC50 [4]	EC50 (Hepatitis B virus)	CC50 (HepG2 [5])	Stability (Cynomolgus monkey [6])	Stability (Cynomolgus monkey [7])	Ratio CC50/EC50 (HepG2 [8])	CC50 (CEM cells (Homo sapiens))
COC(=O)[C@H](C)NP(=O)(OC[C@H]1C=C[C@@H](n2cnc3c(N)ncnc32)C1)Oc1ccccc1 (stereo partly specified)	0.03 µM	0.043 µM	6.4 µM	0.13 µM	0.09 µM	0.017 µM	1280 µM	24%	74%	75000	18.1 µM
COC(=O)[C@H](Cc1ccc(O)cc1)NP(=O)(OC[C@H]1C=C[C@@H](n2cnc3c(N)ncnc32)C1)Oc1ccccc1 (stereo partly specified)	0.58 µM	0.72 µM	26.9 µM	5.33 µM	18.1 µM	0.05 µM	> 2 µM	0%	0%	–	110 µM
COC(=O)CNP(=O)(OC[C@H]1C=C[C@@H](n2cnc3c(N)ncnc32)C1)Oc1ccccc1 (stereo partly specified)	4.35 µM	5.73 µM	> 100 µM	13.5 µM	20 µM	0.086 µM	> 2 µM	46%	85%	–	≥ 250 µM
CC[C@H](C)[C@H](NP(=O)(OC[C@H]1C=C[C@@H](n2cnc3c(N)ncnc32)C1)Oc1ccccc1)C(=O)OC (stereo partly specified)	0.96 µM	1.13 µM	> 5 µM	2.1 µM	3.5 µM	0.06 µM	76 µM	0%	69%	–	118 µM
COC(=O)[C@H](CCCCN)NP(=O)(OC[C@H]1C=C[C@@H](n2cnc3c(N)ncnc32)C1)Oc1ccccc1.O=C(O)C(F)(F)F (stereo partly specified)	15.2 µM	27.2 µM	> 25 µM	25 µM	150 µM	2 µM	> 100 µM	95%	17%	–	> 250 µM
COC(=O)[C@H](CCSC)NP(=O)(OC[C@H]1C=C[C@@H](n2cnc3c(N)ncnc32)C1)Oc1ccccc1 (stereo partly specified)	0.16 µM	0.21 µM	> 5 µM	0.53 µM	1 µM	0.03 µM	16 µM	0%	66%	–	85.8 µM
CC(C)OC(=O)[C@H](C)NP(=O)(OC[C@H]1C=C[C@@H](n2cnc3c(N)ncnc32)C1)Oc1ccccc1 (stereo partly specified)	0.15 µM	0.22 µM	91.4 µM	0.3 µM	0.25 µM	0.006 µM	> 2 µM	8%	90%	–	84 µM
COC(=O)[C@@H](NP(=O)(OC[C@H]1C=C[C@@H](n2cnc3c(N)ncnc32)C1)Oc1ccccc1)C(C)C (stereo partly specified)	0.64 µM	1.05 µM	< 25 µM	1 µM	4.5 µM	0.02 µM	120 µM	2%	91%	–	167 µM
COC(=O)[C@H](CC(C)C)NP(=O)(OC[C@H]1C=C[C@@H](n2cnc3c(N)ncnc32)C1)Oc1ccccc1 (stereo partly specified)	0.19 µM	0.13 µM	> 5 µM	0.42 µM	0.56 µM	0.01 µM	20 µM	0%	75%	–	70 µM
